Measurements taken from publication PMC3932990 (Journal of medicinal chemistry, 2013).

How the values were obtained:
RPA70N [1] = biological target: T1, RPA70N (Homo sapiens, UniProt P27694); test: NMR-based titration, binding to RPA70N; details: linked compound vs fragments
RPA70N [2] = biological target: T1, RPA70N; test: ATRIP-based FPA competition assay; format: binding; details: from FPA-derived Kd
How it was run: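 Competitive fluorescence polarization anisotropy. Buffer: 50 mM HEPES, 75 mM NaCl, 5 mM DTT, pH 7.5, 5% DMSO. Test compound run as 10-point 3-fold series, 500–0.025 µM final. 4-parameter logistic IC50 converted to Kd.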

SMILES	increase in affinity with respect to the starting fragments (RPA70N [1])	ligand efficiency (LE) (RPA70N [2])
Cc1cccc(-n2nc(C(=O)O)cc2-c2ccc(OCc3ccc(-c4ccc(C(=O)O)o4)cc3)cc2)c1 [compound 7, 5-(4-((4-(5-Carboxyfuran-2-yl)benzyl)oxy)phenyl)-1-(m-tolyl)-1H-pyrazole-3-carboxylic acid]	> 20 fold	–
O=C(O)c1cc(-c2ccc(CNC(=S)c3ccc(-c4ccc(C(=O)O)o4)cc3Cl)cc2)n(-c2ccc(Cl)c(Cl)c2)n1 [compound 8, 5-(4-((4-(5-Carboxyfuran-2-yl)-2-chlorophenylthioamido)methyl)phenyl)-1-(3,4-dichlorophenyl)-1H-pyrazole-3-carboxylic acid]	–	0.23
O=C(O)c1cc(-c2ccc(CNC(=O)c3ccc(-c4ccc(C(=O)O)o4)cc3Cl)cc2)n(-c2ccc(Cl)c(Cl)c2)n1 [compound 22, 5-(4-((4-(5-Carboxyfuran-2-yl)-2-chlorobenzamido)methyl)phenyl)-1-(3,4-dichlorophenyl)-1H-pyrazole-3-carboxylic acid]	–	0.18
